Laboratory results: ChEMBL document CHEMBL4145562, “Bioactivity-Guided Isolation of Potential Antidiabetic and Antihyperlipidemic Compounds from Trigonella stellata” (J Nat Prod, 2018)
The source made the active and inactive calls. No cut-off for these calls is given here.

Columns and labels:
Assay type in all cases: cell-based
[1] = biological target: T1, Peroxisome proliferator-activated receptor gamma (Homo sapiens) (UniProt P37231); assay: Agonist activity at PPARgamma (unknown origin) expressed in human HepG2 cells cotransfected with PPREaP2-tk at 25 ug/ml after 24 hrs by luciferase reporter gene assay relative to control
T1 sequence (whole entry): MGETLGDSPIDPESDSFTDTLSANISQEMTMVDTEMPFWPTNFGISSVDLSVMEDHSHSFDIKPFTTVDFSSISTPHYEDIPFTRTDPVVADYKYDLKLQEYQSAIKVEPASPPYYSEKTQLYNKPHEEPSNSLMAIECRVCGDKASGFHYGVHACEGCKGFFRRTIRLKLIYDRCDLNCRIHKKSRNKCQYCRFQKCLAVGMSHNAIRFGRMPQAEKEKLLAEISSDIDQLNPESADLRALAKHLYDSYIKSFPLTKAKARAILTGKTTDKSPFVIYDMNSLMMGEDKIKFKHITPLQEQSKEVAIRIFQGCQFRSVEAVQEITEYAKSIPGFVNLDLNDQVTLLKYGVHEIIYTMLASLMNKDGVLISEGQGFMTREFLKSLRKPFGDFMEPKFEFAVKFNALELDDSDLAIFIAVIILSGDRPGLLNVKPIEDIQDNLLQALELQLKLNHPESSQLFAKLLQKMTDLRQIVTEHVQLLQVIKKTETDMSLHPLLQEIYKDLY
In short: (§1)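 Rat PPARγ (pCMV-rPPARγ) was co-electroporated with the pPPREaP2-tk-luc reporter (25 μg/1.5 mL cell suspension; 160 V, one 70 ms pulse) into HepG2 cells kept in DMEM/10% FBS with antibiotics. Cells were seeded at 5 × 10^4/well for 24 h, then exposed to samples for 24 h. Luciferase was read in lysates and expressed as fold induction relative to vehicle.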

[2] = biological target: T1, Peroxisome proliferator-activated receptor gamma (Homo sapiens); assay: Agonist activity at PPARgamma (unknown origin) expressed in human HepG2 cells cotransfected with PPREaP2-tk at 50 ug/ml after 24 hrs by luciferase reporter gene assay relative to control; in short: as §1
[3] = biological target: T2, Peroxisome proliferator-activated receptor alpha (Homo sapiens) (UniProt Q07869); assay: Agonist activity at PPARalpha (unknown origin) expressed in human HepG2 cells cotransfected with PPRE X3-tk at 50 ug/ml after 24 hrs by luciferase reporter gene assay relative to control
T2 sequence (whole entry): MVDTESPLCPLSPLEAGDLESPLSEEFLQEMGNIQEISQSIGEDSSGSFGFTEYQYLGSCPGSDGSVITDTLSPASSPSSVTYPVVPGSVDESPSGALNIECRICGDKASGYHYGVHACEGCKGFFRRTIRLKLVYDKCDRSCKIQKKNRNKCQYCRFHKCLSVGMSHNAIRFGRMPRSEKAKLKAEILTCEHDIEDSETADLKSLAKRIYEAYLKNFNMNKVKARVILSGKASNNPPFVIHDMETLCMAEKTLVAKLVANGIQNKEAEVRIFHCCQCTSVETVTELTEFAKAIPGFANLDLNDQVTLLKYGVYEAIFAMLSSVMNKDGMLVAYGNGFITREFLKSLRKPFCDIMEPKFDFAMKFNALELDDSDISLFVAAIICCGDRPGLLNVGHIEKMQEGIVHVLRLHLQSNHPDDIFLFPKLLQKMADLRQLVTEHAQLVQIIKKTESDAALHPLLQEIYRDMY
In short: (§2)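 HepG2 cells grown in DMEM with 10% FBS, penicillin and streptomycin, then electroporated (160 V, single 70 ms pulse) with pSG5-PPARα plus PPRE X3-tk-luc plasmids (25 μg/1.5 mL cell suspension). Cells were plated at 5 × 10^4/well and grown 24 h, then treated for 24 h and lysed. Luciferase activity was reported as fold induction over vehicle control.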

[4] = biological target: T2, Peroxisome proliferator-activated receptor alpha (Homo sapiens); assay: Agonist activity at PPARalpha (unknown origin) expressed in human HepG2 cells cotransfected with PPRE X3-tk at 25 ug/ml after 24 hrs by luciferase reporter gene assay relative to control; in short: as §2
[5] = biological target: T1, Peroxisome proliferator-activated receptor gamma (Homo sapiens); assay: Agonist activity at PPARgamma (unknown origin) expressed in human HepG2 cells cotransfected with PPREaP2-tk at 12.5 ug/ml after 24 hrs by luciferase reporter gene assay relative to control; in short: as §1
[6] = biological target: T2, Peroxisome proliferator-activated receptor alpha (Homo sapiens); assay: Agonist activity at PPARalpha (unknown origin) expressed in human HepG2 cells cotransfected with PPRE X3-tk at 12.5 ug/ml after 24 hrs by luciferase reporter gene assay relative to control; in short: as §2
[7] = biological target: T2, Peroxisome proliferator-activated receptor alpha (Homo sapiens); assay: Agonist activity at PPARalpha (unknown origin) expressed in human HepG2 cells cotransfected with PPRE X3-tk at 1.45 ug/ml after 24 hrs by luciferase reporter gene assay relative to control; in short: as §2

Compound	Activity [1]	Activity [2]	fold change (FC) [3]	fold change (FC) [4]	Activity [5]	fold change (FC) [6]	fold change (FC) [1]	fold change (FC) [2]	Activity [3]	Activity [4]	fold change (FC) [5]	Activity [6]	fold change (FC) [7]
COc1ccc2c(c1)OC[C@H](c1ccc(O)cc1O)[C@H]2O	inactive	inactive	2.25	1.88	inactive	1.29							
COc1ccc2c(c1)OC[C@@H](c1ccc(O[C@@H]3O[C@H](CO)[C@@H](O)[C@H](O)[C@H]3O)cc1O)[C@@H]2O			1.67	1.32		1.14	1.36	1.74			1.22		
C[C@@H]1O[C@@H](O[C@H]2[C@H](O[C@H]3[C@H](O[C@H]4CC[C@@]5(C)[C@@H](CC[C@]6(C)[C@@H]5CC=C5[C@@H]7CC(C)(C)C[C@@H](O)[C@]7(C)CC[C@]56C)[C@@]4(C)CO)O[C@H](C(=O)O)[C@@H](O)[C@@H]3O)O[C@H](CO)[C@H](O)[C@@H]2O)[C@H](O)[C@H](O)[C@H]1O							1.36	1.79	inactive	inactive	1.22	inactive	
CC(C)(Oc1ccc(C2CC2(Cl)Cl)cc1)C(=O)O (centres undefined)													2.2
COc1ccc2c(c1)OC(OC)C(c1ccc(O)cc1O)[C@H]2O (single isomer, unassigned)	inactive	inactive		2	inactive	1.93			inactive				
C[C@@H]1O[C@@H](Oc2cc(O)c3c(=O)c(O[C@@H]4O[C@@H](C)[C@H](O)[C@@H](O)[C@H]4O)c(-c4ccc(O)c(O)c4)oc3c2)[C@H](O)[C@H](O)[C@H]1O	inactive	inactive			inactive				inactive	inactive		inactive	

Results, then the compound that gave them:

Activity [1]	Activity [2]	fold change (FC) [3]	fold change (FC) [4]	Activity [5]	fold change (FC) [6]	fold change (FC) [1]	fold change (FC) [2]	Activity [3]	Activity [4]	fold change (FC) [5]	Activity [6]	fold change (FC) [7]	Compound
						0.9	1.35	inactive	inactive	1	inactive		O=C(O)c1ccc(O)cc1
inactive	inactive			inactive				inactive	inactive		inactive		O=c1cc(-c2ccc(O)cc2)oc2cc(O)ccc12
inactive	inactive			inactive				inactive	inactive		inactive		O=C(O)CCc1ccccc1O[C@@H]1O[C@H](CO)[C@@H](O)[C@H](O)[C@H]1O
